Data on two compounds can be found in ChEMBL document CHEMBL1151197, “Molecular-targeted antitumor agents: the Saururus cernuus dineolignans manassantin B and 4-O-demethylmanassantin B are potent inhibitors of hypoxia-activated HIF-1” (J Nat Prod, 2004).

Holding throughout (assay type): cell-based
In assay [1] the target is T1, Hypoxia inducible factors; HIF-1-alpha, HIF-2-alpha (Homo sapiens, UniProt Q16665+Q99814). Put plainly: Inhibition of hypoxia-induced HIF1 activation in human T47D cells at 100 nM after 16 hrs by pTK-HRE3-luciferase reporter gene assay. The procedure, abridged:
(§1)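 Reporter: T47D cells electroporated with pTK-HRE3-luc (140 V, 70 ms, 1 pulse), plated 4.5 × 10^4 cells/well, after 24 h pretreated with serial dilutions for 30 min at 37 °C, then hypoxia (1% O2/5% CO2/94% N2) for 16 h at 37 °C. Luciferase read from lysates; triplicate wells, means ± SD. pGL3-Control cells run as counter-screen.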

For assay [2], the system named is T47D. Put plainly: Inhibition of hypoxia-induced VEGF production in human T47D cells after 16 hrs by ELISA. Put shortly: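 T47D cells at 3 × 10^4 cells/well, 30 min compound pretreatment, then 16 h hypoxia (1% O2). Secreted VEGF measured in conditioned medium by sandwich ELISA (OD450, 540 nm correction) against a standard curve. Values normalized to viable cell number from Neutral Red uptake (OD540 minus 630 nm, cell-number standard curve). Quadruplicate; mean ± SEM; ANOVA with Fisher's PLSD.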
(In general: ELISA stands for enzyme-linked immunosorbent assay.)

Assay [3] deals with T1, Hypoxia inducible factors; HIF-1-alpha, HIF-2-alpha. Put plainly: Inhibition of 1,10-phenathroline-induced HIF1 activation in human T47D cells after 16 hrs at >=30 nM by pTK-HRE3-luciferase reporter gene assay. On the set-up: scale not given: the % may be the effect or the level left. The procedure, abridged:
(§2)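 T47D cells electroporated with pTK-HRE3-luc (140 V, 70 ms, 1 pulse), plated 4.5 × 10^4 cells/well, after 24 h given a dilution series for 30 min at 37 °C, then 10 µM 1,10-phenanthroline for 16 h at 37 °C. Luciferase read from cell lysates; quadruplicate wells. Specificity counter-screen used pGL3-Control-transfected cells.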
(A reporter such as luciferase makes a cellular process visible.)

Assay [4] shares this target. Put plainly: Inhibition of hypoxia-induced HIF1 activation in human T47D cells after 16 hrs by pTK-HRE3-luciferase reporter gene assay. The procedure, abridged: as §1
The target is the same in assay [5]. Put plainly: Inhibition of 1,10-phenathroline-induced HIF1 activation in human T47D cells after 16 hrs at >=10 nM by pTK-HRE3-luciferase reporter gene assay. Further details: scale not given: the % may be the effect or the level left. Put shortly:
as §2

In assay [6] the test system is T47D. Put plainly: Inhibition of 1,10-phenathroline-induced nuclear HIF1 beta level in human T47D cells at 10 to 100 nM preincubated for 30 mins before addition of 1,10-phenathroline measured after 4 hrs by Western blotting. Put shortly: (§3)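 Seeded at 1.7 × 10^5 cells/cm2 overnight, T47D cells got 10 or 100 nM for 30 min, then 4 h of hypoxia or 10 µM 1,10-phenanthroline at 37 °C. Nuclear extracts prepared by NP-40 lysis and 500 mM KCl extraction, separated on 7% SDS-PAGE. Blots probed with anti-HIF-1α (1:500), stripped, reprobed for HIF-1β (1:1500); ABC/ECL detection, Ponceau-S loading check.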

Assay [7] concerns the target Hypoxia-inducible factor 1-alpha (Homo sapiens) (UniProt Q16665). Put plainly: Inhibition of 1,10-phenathroline-induced nuclear HIF1 alpha level in human T47D cells at 10 to 100 nM preincubated for 30 mins before addition of 1,10-phenathroline measured after 4 hrs by Western blotting. The procedure, abridged: as §3
On the technique in general: A western blot detects proteins with antibodies after separation by electrophoresis.

Assay [8] addresses T1, Hypoxia inducible factors; HIF-1-alpha, HIF-2-alpha. Put plainly: Inhibition of hypoxia-induced HIF1 activation in human T47D cells at 10 nM after 16 hrs by pTK-HRE3-luciferase reporter gene assay. The procedure, abridged:
as §1

In assay [9] the target is Hypoxia-inducible factor 1-alpha (Homo sapiens) (UniProt Q16665). Put plainly: Inhibition of hypoxia-induced nuclear HIF1 alpha level in human T47D cells at 10 to 100 nM preincubated for 30 mins before addition of hypoxia measured after 4 hrs by Western blotting. Put shortly:
as §3

For assay [10], the system named is T47D. Put plainly: Inhibition of hypoxia-induced nuclear HIF1 beta level in human T47D cells at 10 to 100 nM preincubated for 30 mins before addition of hypoxia measured after 4 hrs by Western blotting. Put shortly: as §3

Molecules are shown by their SMILES. Active and inactive are the calls of the source. The rule behind the calls is not given here.

Sequence of Hypoxia-inducible factor 1-alpha (Homo sapiens) (Q16665 whole entry, looked up): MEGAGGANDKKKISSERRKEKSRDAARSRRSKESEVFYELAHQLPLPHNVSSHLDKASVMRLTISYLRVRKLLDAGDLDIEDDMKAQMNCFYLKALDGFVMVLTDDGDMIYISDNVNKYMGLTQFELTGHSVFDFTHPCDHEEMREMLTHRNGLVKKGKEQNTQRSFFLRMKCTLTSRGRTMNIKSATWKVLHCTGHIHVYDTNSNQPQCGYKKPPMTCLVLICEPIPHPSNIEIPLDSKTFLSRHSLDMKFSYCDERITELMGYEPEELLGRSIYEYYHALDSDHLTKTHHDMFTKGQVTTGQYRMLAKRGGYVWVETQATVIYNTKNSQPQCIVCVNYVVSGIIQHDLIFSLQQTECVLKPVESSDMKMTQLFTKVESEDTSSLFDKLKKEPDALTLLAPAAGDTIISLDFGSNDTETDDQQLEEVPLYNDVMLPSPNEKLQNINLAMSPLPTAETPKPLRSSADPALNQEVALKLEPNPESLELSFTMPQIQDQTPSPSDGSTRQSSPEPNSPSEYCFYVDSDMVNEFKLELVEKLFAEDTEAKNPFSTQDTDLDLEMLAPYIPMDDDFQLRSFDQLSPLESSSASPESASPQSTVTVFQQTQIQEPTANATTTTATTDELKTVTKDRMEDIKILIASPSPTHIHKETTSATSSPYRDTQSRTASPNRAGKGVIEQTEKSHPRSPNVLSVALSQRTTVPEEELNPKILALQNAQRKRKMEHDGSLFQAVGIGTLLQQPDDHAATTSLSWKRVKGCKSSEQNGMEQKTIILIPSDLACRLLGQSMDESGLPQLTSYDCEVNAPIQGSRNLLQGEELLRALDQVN

As for `COc1cc([C@@H](O)[C@@H](C)Oc2ccc([C@H]3O[C@H](c4ccc(O[C@H](C)[C@H](O)c5ccc6c(c5)OCO6)c(OC)c4)[C@H](C)[C@H]3C)cc2OC)ccc1O` (mixture of isomers) [4-O-DEMETHYLMANASSANTIN B], the outcome (in assay [1]; with T47D [2]) was Active. Also, the Activity in assay [3] and in assay [5] was under 50% each time. Also, the IC50 in assay [4] is 30 nM.

Turning to `COc1ccc([C@@H](O)[C@@H](C)Oc2ccc([C@H]3O[C@H](c4ccc(O[C@H](C)[C@H](O)c5ccc6c(c5)OCO6)c(OC)c4)[C@H](C)[C@H]3C)cc2OC)cc1OC` (relative stereo) [MANASSANTIN B], the outcome (in the assay with T47D [2]; in [8]; in assay [9]) was Active. The Activity in [3] and in assay [5] was under 50% throughout. The result (in the assay on T47D [6]; in assay [7]; in the assay with T47D [10]) was inactive. Besides, in [4], the IC50 is given as 3 nM.

As usually defined, the IC50 is the concentration at which inhibition is half-maximal.
